Measured values from different studies.
Compare with care: the assays were run in different laboratories.
TMEM97: Sigma intracellular receptor 2 (TMEM97, Homo sapiens, UniProt Q5BJF2)
PTGS2: Prostaglandin G/H synthase 2 (PTGS2, Homo sapiens, UniProt P35354)
tspO: tspO (Cereibacter sphaeroides, UniProt Q9RFC8)
Serine protease HTRA1 S328A: Serine protease HTRA1 (Homo sapiens, UniProt Q92743, S328A)

`OCCN1CCN(CCCN2c3ccccc3C=Cc3ccccc32)CC1` gave a Ki of 126 nM (TMEM97; ligand displacement, radioligand).
`COc1cc(C(=O)N2CC[C@@H](O)[C@@H](N)C2)cc2nc(-c3cc4ccccc4n3CC3CC3)n(C)c12` has an IC50 of greater than 100 µM (PTGS2; enzyme activity, inhibitor).
`COc1cc(/C=C/C(=O)CC(=O)/C=C/c2ccc(O)c(OC)c2)ccc1O` has a Kd of 1.4 µM (tspO; binding, fluorescence).
`CC[C@H](C)[C@H](NC(=O)[C@H](Cc1c[nH]c2ccccc12)NC(=O)[C@H](C)NC(=O)[C@H](C)NC(=O)[C@H](Cc1ccc(O)cc1)NC(=O)[C@@H](N)CO)C(=O)N[C@@H](CC(=O)O)C(=O)N[C@H](C(=O)N[C@@H](CCC(=O)O)C(=O)N[C@@H](CC(=O)O)C(=O)N[C@@H](CC(C)C)C(=O)O)C(C)C` has a Kd of 34 µM (Serine protease HTRA1 S328A; binding, ITC; pH 8).
`NC[C@@H]1[C@H]2CN3C(=O)c4cccn4[C@@H]4NC(N)=N[C@@]43[C@@H]2[C@]2(N=C(N)N[C@H]2O)[C@H]1Cl` (single isomer, unassigned) has an IC50 of 2.8 µM (Proteasome subunit beta type-8, chymotrypsin-like site (PSMB8, Homo sapiens, UniProt P28062); enzyme activity, inhibitor).
For `CCC(C)N(C)C(=O)c1cc2ccccc2c(-c2ccccc2Cl)n1` (centres unmarked), the Kd was 10 µM (tspO; binding, fluorescence).
`CN(CCCN1c2ccccc2CCc2ccccc21)CC(=O)c1ccc(Cl)cc1` has a Ki of 2010 nM (TMEM97; ligand displacement, radioligand).
`CC(C)(NC(=O)O[C@@H]1CN2CCC1CC2)c1csc(-c2ccc(F)cc2)n1` has an IC50 of greater than 300 µM (Lysosomal acid glucosylceramidase (GBA1, Homo sapiens, UniProt P04062); enzyme activity, inhibitor).
`CC(C)C[C@H](NC(=O)[C@H](CO)NC(=O)[C@H](CCC(=O)O)NC(=O)[C@@H](NC(=O)[C@H](CC(C)C)NC(=O)[C@H](CC(=O)O)NC(=O)[C@H](CC(=O)O)NC(=O)[C@H](CC(=O)O)NC(=O)[C@@H](NC(=O)[C@H](Cc1c[nH]c2ccccc12)NC(=O)[C@@H](N)CCC(=O)O)[C@@H](C)O)C(C)C)C(=O)O` has a Kd of 39.7 µM (Serine protease HTRA1 S328A; binding, ITC; pH 8).
With `CC(C)(C)[C@]1(O)CCN2C[C@@H]3c4ccccc4CCc4cccc(c43)[C@H]2C1` the Ki was 4790 nM (TMEM97; ligand displacement, radioligand).
`CC(C)C[C@H](NC(=O)[C@H](Cc1ccccc1)NC(=O)c1cnccn1)B(O)O` has an IC50 of 8.5 µM (Dipeptidyl peptidase 2 (Homo sapiens, UniProt Q9UHL4); enzyme activity, inhibitor).
With `CN(C)CCOC(C)(c1ccccc1)c1ccccn1` (centres unmarked) the Ki was greater than 10000 nM (TMEM97; ligand displacement, radioligand).
With `CC(C)C[C@H](NC(=O)[C@H](CC(=O)O)NC(=O)[C@H](CC(=O)O)NC(=O)[C@H](CC(=O)O)NC(=O)[C@@H](NC(=O)[C@H](Cc1c[nH]c2ccccc12)NC(=O)[C@@H](N)CCC(=O)O)[C@@H](C)O)C(=O)N[C@@H](CO)C(=O)N[C@H](C(=O)N[C@@H](CC(C)C)C(=O)N[C@@H](C)C(=O)O)C(C)C` the Kd was 20.5 µM (Serine protease HTRA1 S328A; binding, ITC; pH 8).
`Cc1c(-c2ccccc2)no[n+]1[O-]` has an IC50 of greater than 50 µM (Thioredoxin glutathione reductase (Schistosoma mansoni, UniProt Q962Y6); enzyme activity, inhibitor).
`CC[C@@H]1SC2(CCN(C)CC2)NC1=O` has an EC50 of 32.8 nM (Muscarinic acetylcholine receptor M3 (CHRM3, Homo sapiens, UniProt P20309); calcium signal, agonist).
For `CC1CCN(CCCC(=O)c2ccc(F)cc2)CC1`, the Ki was 115 nM (TMEM97; ligand displacement, radioligand).
`O=C1Nc2ccccc2/C1=C/c1cn(-c2nc(Cl)nc(N3CCOCC3)n2)c2ccccc12` gave an IC50 of 2 µM (PTGS2; enzyme activity, inhibitor).
